Calls of active or inactive are those of the source.
Assays:
Assay type in all cases: functional, cell-based
Malme-3M = assay: Antiproliferative activity against human MALME-3M cells at 10 uM incubated for 48 hrs by sulforhodamine B assay
Method in brief: (§1)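 Run by the NCI Developmental Therapeutics Program (Division of Cancer Treatment and Diagnosis) as part of the NCI60 human tumour cell line panel screen. Each compound was tested at a single dose of 10 μM. Results are reported as one-dose mean graphs.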

ACHN = assay: Antiproliferative activity against human ACHN cells at 10 uM incubated for 48 hrs by sulforhodamine B assay; method in brief: as §1
SF-268 = assay: Antiproliferative activity against human SF268 cells at 10 uM incubated for 48 hrs by sulforhodamine B assay; method in brief: as §1
SF-295 = assay: Antiproliferative activity against human SF295 cells at 10 uM incubated for 48 hrs by sulforhodamine B assay; method in brief: as §1
OVCAR-5 = assay: Antiproliferative activity against human OVCAR5 cells at 10 uM incubated for 48 hrs by sulforhodamine B assay; method in brief: as §1
NCI-H322M = assay: Antiproliferative activity against human NCI-H322M cells at 10 uM incubated for 48 hrs by sulforhodamine B assay; method in brief: as §1
HCT-15 = assay: Antiproliferative activity against human HCT15 cells at 10 uM incubated for 48 hrs by sulforhodamine B assay; method in brief: as §1
HCT-116 = assay: Antiproliferative activity against human HCT116 cells at 10 uM incubated for 48 hrs by sulforhodamine B assay; method in brief: as §1
MDA-MB-468 = assay: Antiproliferative activity against human MDA-MB-468 cells at 10 uM incubated for 48 hrs by sulforhodamine B assay; method in brief: as §1
OVCAR-4 = assay: Antiproliferative activity against human OVCAR4 cells at 10 uM incubated for 48 hrs by sulforhodamine B assay; method in brief: as §1
Hs-578T = assay: Antiproliferative activity against human Hs 578T cells at 10 uM incubated for 48 hrs by sulforhodamine B assay; method in brief: as §1
UACC-257 = assay: Antiproliferative activity against human UACC257 cells at 10 uM incubated for 48 hrs by sulforhodamine B assay
Method in brief: (§2)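 Run by the NCI Developmental Therapeutics Program (Division of Cancer Treatment and Diagnosis) as part of the NCI60 human tumour cell line panel. Each compound was tested in vitro at a single dose of 10 μM, and the data are reported as one-dose mean graphs across the panel.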

SR = assay: Antiproliferative activity against human SR cells at 10 uM incubated for 48 hrs by sulforhodamine B assay; method in brief: as §2
HL-60(TB) = assay: Antiproliferative activity against human HL-60(TB) cells at 10 uM incubated for 48 hrs by sulforhodamine B assay
Method in brief: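 Tested within the NCI60 cancer cell line panel screen run by the Developmental Therapeutics Program (Division of Cancer Treatment and Diagnosis, National Cancer Institute). Each stereoisomer was given at a single dose of 10 μM. Results are reported as one-dose mean graphs.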

K562 = assay: Antiproliferative activity against human K562 cells at 10 uM incubated for 48 hrs by sulforhodamine B assay; method in brief: as §1
OVCAR-8 = assay: Antiproliferative activity against human OVCAR8 cells at 10 uM incubated for 48 hrs by sulforhodamine B assay; method in brief: as §1
SW-620 = assay: Antiproliferative activity against human SW620 cells at 10 uM incubated for 48 hrs by sulforhodamine B assay; method in brief: as §2
SK-MEL-2 = assay: Antiproliferative activity against human SK-MEL-2 cells at 10 uM incubated for 48 hrs by sulforhodamine B assay; method in brief: as §1
786-0 = assay: Antiproliferative activity against human 786-0 cells at 10 uM incubated for 48 hrs by sulforhodamine B assay; method in brief: as §1
HOP-62 = assay: Antiproliferative activity against human HOP62 cells at 10 uM incubated for 48 hrs by sulforhodamine B assay; method in brief: as §1
NCI-H522 = assay: Antiproliferative activity against human NCI-H522 cells at 10 uM incubated for 48 hrs by sulforhodamine B assay; method in brief: as §1
TK-10 = assay: Antiproliferative activity against human TK10 cells at 10 uM incubated for 48 hrs by sulforhodamine B assay; method in brief: as §2
MDA-MB-435 = assay: Antiproliferative activity against human MDA-MB-435 cells at 10 uM incubated for 48 hrs by sulforhodamine B assay; method in brief: as §1
T47D = assay: Antiproliferative activity against human T47D cells at 10 uM incubated for 48 hrs by sulforhodamine B assay; method in brief: as §2
RPMI-8226 = assay: Antiproliferative activity against human RPMI8226 cells at 10 uM incubated for 48 hrs by sulforhodamine B assay; method in brief: as §1
SK-OV-3 = assay: Antiproliferative activity against human SKOV3 cells at 10 uM incubated for 48 hrs by sulforhodamine B assay; method in brief: as §1
RXF 393 = assay: Antiproliferative activity against human RXF393 cells at 10 uM incubated for 48 hrs by sulforhodamine B assay; method in brief: as §1
EKVX = assay: Antiproliferative activity against human EKVX cells at 10 uM incubated for 48 hrs by sulforhodamine B assay; method in brief: as §1
COLO 205 = assay: Antiproliferative activity against human COLO205 cells at 10 uM incubated for 48 hrs by sulforhodamine B assay; method in brief: as §1
CAKI-1 = assay: Antiproliferative activity against human Caki1 cells at 10 uM incubated for 48 hrs by sulforhodamine B assay; method in brief: as §1
NCI/ADR-RES = assay: Antiproliferative activity against human NCI/ADR-RES cells at 10 uM incubated for 48 hrs by sulforhodamine B assay; method in brief: as §1
SK-MEL-28 = assay: Antiproliferative activity against human SK-MEL-28 cells at 10 uM incubated for 48 hrs by sulforhodamine B assay; method in brief: as §1
U-251 = assay: Antiproliferative activity against human U251 cells at 10 uM incubated for 48 hrs by sulforhodamine B assay; method in brief: as §2
KM12 = assay: Antiproliferative activity against human KM12 cells at 10 uM incubated for 48 hrs by sulforhodamine B assay; method in brief: as §1
OVCAR-3 = assay: Antiproliferative activity against human OVCAR3 cells at 10 uM incubated for 48 hrs by sulforhodamine B assay; method in brief: as §1
NCI-H226 = assay: Antiproliferative activity against human NCI-H226 cells at 10 uM incubated for 48 hrs by sulforhodamine B assay; method in brief: as §1
SK-MEL-5 = assay: Antiproliferative activity against human SK-MEL-5 cells at 10 uM incubated for 48 hrs by sulforhodamine B assay; method in brief: as §1
SNB-75 = assay: Antiproliferative activity against human SNB75 cells at 10 uM incubated for 48 hrs by sulforhodamine B assay; method in brief: as §2
UACC-62 = assay: Antiproliferative activity against human UACC62 cells at 10 uM incubated for 48 hrs by sulforhodamine B assay; method in brief: as §2
NCI-H23 = assay: Antiproliferative activity against human NCI-H23 cells at 10 uM incubated for 48 hrs by sulforhodamine B assay; method in brief: as §1
SNB-19 = assay: Antiproliferative activity against human SNB19 cells at 10 uM incubated for 48 hrs by sulforhodamine B assay; method in brief: as §1
PC-3 = assay: Antiproliferative activity against human PC3 cells at 10 uM incubated for 48 hrs by sulforhodamine B assay; method in brief: as §1
MDA-MB-231 = assay: Antiproliferative activity against human MDA-MB-231 cells at 10 uM incubated for 48 hrs by sulforhodamine B assay; method in brief: as §1

Measured: Activity

CC(=O)O[C@@H](C)[C@@H]1O[C@@H]2CC(=O)O[C@@H]2[C@H]1O
inactive: all assays above

CC(=O)O[C@H](C)[C@H]1O[C@H]2CC(=O)O[C@H]2[C@@H]1O
inactive: all assays above

CC(=O)O[C@H](C)[C@@H]1O[C@@H]2CC(=O)O[C@@H]2[C@H]1O
inactive: all assays above

CC(=O)O[C@@H](C)[C@H]1O[C@H]2CC(=O)O[C@H]2[C@@H]1O
inactive: all assays above
